Assay outcomes: PubChem BioAssay, several laboratories
Rows were chosen to be rich in hits. Some 0.89% of all compounds tested hit in one or more screens of this group.
Xi reactivation – X-chromosome reactivation activator; XiGFP mouse fibroblasts, % GFP-positive cells imaging, 3 d; cells co-treated with 5-aza-dC sensitizer; scaled so ellipticine positive control = 100%; activation, % at 7.58 µM; AID 743238; 360,000 tested, 0.055% active;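 active means mean normalized replicate activation at least 10% and every replicate at or above 10%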;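 further: 0% = median of on-plate neutral control wells and 100% = ellipticine 6 µM median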
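Schedule: 3 d treatment, 15 min room-temperature fixation; system: 68-5-11 XiGFP fibroblast line; buffer or medium: DMEM plus 5-aza-dC sensitizer; control set: ellipticine 6 µM positive control; compound: one concentration, pinned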
V-ATPase pHluor – regulators of yeast V-ATPase proton transport; S. cerevisiae, pHLuorin cytosolic pH fluorescence; response, % at 10 µM; 350,000 tested, 0.37% active; AID 504577; in the data active means response mostly above about 7.3%, no sharp cut-off; inactive means mostly below about 5.4%; further: actives read high
beta cell repl – induces beta-cell replication in MIN6 cells; proliferation, % at 10 µM; 330,000 tested, 0.29% active; AID 2380; MIN6 cells proliferation, ATPlite luminescence, 48 h; cells starved in 0.2% serum; 100% = growth in 10% serum;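 active means compounds whose signal lies at least 3.5 SD above the mean of all wells on their plate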;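 further: 0% = DMSO-treated cells in low-serum medium and 100% = 10% serum control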
T cell HTS – T cell immune modulation candidate; response (vesicle binding), % at 7 µM; 2C CD8+ T cell-vesicle binding, flow cytometry; stronger effect = lower value; 330,000 tested, 0.068% active;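 active means response, share of CD8 T cells binding vesicles, and their 90th percentile fluorescence all below set limits, cut at about 80% in these data, passing the limit was not always enough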;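 further: values below 100% mean blocked vesicle binding to the CD8+ T cells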
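incubation = binding step 1.5 h, 37 °C, antibody labelling 20 min, ice | test system = 2C mouse CD8+ T cells | read-out basis = percent CD8+ FL2 mean versus row control | controls = Peptide-free naked vesicles (low) and QL9 vesicles with 0.7% DMSO vehicle (high) | detection = flow cytometry of vesicle-bound cells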
NTR1 ag – activates human neurotensin receptor 1; P30989; NTR1-U2OS beta-arrestin-GFP spot imaging, agonist mode; activation, % at 20 µM; 330,000 tested, 0.17% active; AID 493036;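 active means activation at or above 40% of the spot to cytoplasm intensity ratio, with at least 20 cells analyzed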;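 further: 0% = DMSO without peptide and 100% = 100 nM NTR1 peptide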
Target sequence (P30989 whole entry, looked up): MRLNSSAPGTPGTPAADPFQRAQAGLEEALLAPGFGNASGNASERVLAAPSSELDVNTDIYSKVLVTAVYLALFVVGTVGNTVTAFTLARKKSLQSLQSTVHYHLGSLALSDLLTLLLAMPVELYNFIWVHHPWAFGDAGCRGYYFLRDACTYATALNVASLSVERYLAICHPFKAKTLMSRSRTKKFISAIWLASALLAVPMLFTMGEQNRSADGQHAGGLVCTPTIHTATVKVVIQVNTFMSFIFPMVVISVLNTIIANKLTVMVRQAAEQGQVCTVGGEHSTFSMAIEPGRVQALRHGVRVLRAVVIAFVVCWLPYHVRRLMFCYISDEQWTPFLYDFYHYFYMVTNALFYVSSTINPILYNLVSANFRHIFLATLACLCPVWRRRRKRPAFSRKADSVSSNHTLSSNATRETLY
Arrestin-AP2 inh – inhibitors of human beta-arrestin and AP2 interaction; inhibition, % at 10 µM; 340,000 tested, 0.31% active; FITC-arrestin peptide / GST-AP2 beads, flow cytometry; AP2 beta2 appendage carries R879A mutation;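 active means inhibition above a set limit, near 3 SD of compounds lacking own fluorescence, cut at about 54% in these data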;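 further: plate controls were DMSO wells for no effect and 5 µM unlabelled arrestin peptide for full effect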
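System: GST-AP2 R879A glutathione beads | Also added: FITC-arrestin peptide, 50 nM | Times: 12 min plus 1 h, RT | Signal: Bead flow cytometry, FITC channel | Buffer or medium: PBS with 0.05% Tween 20 and 0.1% BSA | Read-out basis: Percent drop in bead-associated FITC signal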
Arr AP2 CP1 – inhibitors of human beta-arrestin and AP2 interaction | shares compounds with Arrestin-AP2 inh | GST-AP2 beads, FITC arrestin peptide binding, flow cytometry; GST-fused beta2-adaptin appendage, R879A mutant | inhibition, % at 10 µM | 1,300 tested, 2% active | AID 504908;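 active means inhibition above a set limit, roughly 3 SD of non-fluorescent compound noise, cut at about 38% in these data; inactive means inhibition at or below that limit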;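 further: loss of bead fluorescence from 50 nM FITC arrestin peptide bound to appendage; 0% = negative control wells and 100% = excess unlabelled arrestin peptide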
GST-FITC bead – disrupts GST binding to glutathione beads, arrestin-AP2 artifact; shares compounds with Arrestin-AP2 inh; GST-fluorescein binding to GSH beads, fluorescence, counter-screen; inhibition, % at 10 µM; 1,300 tested, 2% active;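 active means inhibition above 50%, about 3 SD of the inhibition seen with non-fluorescent compounds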;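 further: fluorescein maleimide labelled GST captured on 4 micron glutathione beads; higher means more loss of bead fluorescence from quenching or blocked binding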
An asterisk follows results filed as active.

Screening CCOc1ccc(CN2CCN(Cc3cc4ccccc4o3)CC2CCO)cc1 (centres undefined) returned Xi reactivation 0, V-ATPase pHluor -1, beta cell repl 1, T cell HTS 217, NTR1 ag 1, Arrestin-AP2 inh 66*, Arr AP2 CP1 5 and GST-FITC bead 3.
`CC(C)Cn1c(N)c(C(=O)COC(=O)c2cccc(Cl)c2)c(=O)n(C)c1=O` gave Xi reactivation 0, V-ATPase pHluor -2, beta cell repl 1, T cell HTS 330, NTR1 ag 7 and Arrestin-AP2 inh 6.
For CN1CCN(C2=C(Cl)C(=O)c3ccccc3C2=O)CC1 the results were Xi reactivation 0, V-ATPase pHluor 3 and Arrestin-AP2 inh 41.
For CCC(C)NC(=O)C1CCC(CNS(=O)(=O)c2cccc3nsnc23)CC1 (centres undefined) the results were V-ATPase pHluor 0, beta cell repl -1, T cell HTS 327, NTR1 ag 1, Arrestin-AP2 inh 54*, Arr AP2 CP1 2 and GST-FITC bead 1.
For CCCCCCN1C=C/C(=C\C=C(C#N)C#N)c2ccccc21 the results were Xi reactivation 0, V-ATPase pHluor 6, beta cell repl -4, T cell HTS 568, NTR1 ag -2, Arrestin-AP2 inh 75*, Arr AP2 CP1 -8 and GST-FITC bead 8.
Cc1ccc(F)cc1CNC(=O)C1CCC(=O)N(CCc2ccccc2)C1 (centres undefined) was read as Xi reactivation 0, V-ATPase pHluor 2, beta cell repl -1, T cell HTS 267, NTR1 ag 0, Arrestin-AP2 inh 2, Arr AP2 CP1 5 and GST-FITC bead -2.
COc1ccc(/C=C/C(=O)Nc2cc(S(=O)(=O)N3CCOCC3)ccc2OC)cc1 was read as Xi reactivation 0, V-ATPase pHluor -4, beta cell repl -2, T cell HTS inactive, NTR1 ag -1 and Arrestin-AP2 inh 19.
CC(C)NC(=O)Nc1ccc2c(c1)C(=O)N(C)C[C@@H](C)[C@H](CN(C)C)O2 was read as Xi reactivation 0.
Screening CCOc1ccc(CCNC(=O)c2oc3c(c2C)-c2[nH]ncc2CC3)cc1OCC returned Xi reactivation 0, V-ATPase pHluor 1, beta cell repl 7, T cell HTS 391, NTR1 ag 3 and Arrestin-AP2 inh 2.
`COc1ccc2c3c([nH]c2c1)[C@H](CO)N(Cc1ccccc1)CC31CCN(S(C)(=O)=O)CC1` gave Xi reactivation 0.
`CNc1cccc2c1C(=O)c1ccccc1C2=O` gave Xi reactivation 0, V-ATPase pHluor -4, T cell HTS 691, Arrestin-AP2 inh 67*, Arr AP2 CP1 3 and GST-FITC bead 3.
`CC(C)Cn1c(N)c(C(=O)COC(=O)c2ccc(F)cc2)c(=O)n(C)c1=O` gave Xi reactivation 0, V-ATPase pHluor -1, beta cell repl -1, T cell HTS 183, NTR1 ag 4, Arrestin-AP2 inh 13, Arr AP2 CP1 3 and GST-FITC bead -7.
`C[C@@H]1CCCCO[C@H](CN(C)C(=O)Cc2ccccc2)[C@@H](C)CN([C@@H](C)CO)C(=O)c2cc(NC(=O)CCC(F)(F)F)ccc2O1` gave Xi reactivation 0.
Screening CO[C@@H]1CN(C)C(=O)c2ccc(NC(=O)C3CCOCC3)cc2OC[C@H](C)NC[C@@H]1C returned Xi reactivation 0.
Screening CO[C@@H]1CN(C)C(=O)c2cc(NS(=O)(=O)c3ccc(C)cc3)ccc2OC[C@@H](C)N(Cc2nccs2)C[C@H]1C returned Xi reactivation 0.
C[C@@H]1CN([C@@H](C)CO)C(=O)Cc2cc(NC(=O)CCCN(C)C)ccc2O[C@H]1CN(C)C(=O)Nc1ccccc1 was read as Xi reactivation 0.
For COc1cccc(COc2nc3c(c(=O)n(C)c(=O)n3C)n2C)c1 the results were V-ATPase pHluor 1, beta cell repl 2, T cell HTS 198, NTR1 ag 1 and Arrestin-AP2 inh -11.
For N#Cc1nc(-c2ccco2)oc1NCc1cccnc1 the results were V-ATPase pHluor 1, beta cell repl -2, T cell HTS inactive, NTR1 ag 0 and Arrestin-AP2 inh 8.
Screening CCC1CCCCN1CCCNC(=O)C1CCC(=O)N1Cc1ccc(C)cc1 (centres undefined) returned V-ATPase pHluor 4, beta cell repl -1, T cell HTS 313, NTR1 ag 0, Arrestin-AP2 inh -4, Arr AP2 CP1 -5 and GST-FITC bead 0.
CCn1c(O)c2ccc(C(=O)N=NC(=O)c3ccccc3)cc2c1O was read as Xi reactivation 0, V-ATPase pHluor 2, beta cell repl 0, T cell HTS 285, NTR1 ag 0, Arrestin-AP2 inh 58*, Arr AP2 CP1 13 and GST-FITC bead -5.
Screening Cc1ccc(C)c(N2CCN(c3ccncc3N)CC2)c1 returned Xi reactivation 0, V-ATPase pHluor 3, beta cell repl -3, T cell HTS 42, NTR1 ag 1, Arrestin-AP2 inh 55*, Arr AP2 CP1 -3 and GST-FITC bead -7.
`NC(=O)c1cnn2c(-c3cccc(C(F)(F)F)c3)ccnc12` gave Xi reactivation 0, V-ATPase pHluor 2, beta cell repl -3, T cell HTS 245, NTR1 ag 2, Arrestin-AP2 inh 68*, Arr AP2 CP1 -11 and GST-FITC bead -4.
Screening COc1ccc(-n2nc(N)c(C(N)=O)n2)cc1 returned Xi reactivation 0, V-ATPase pHluor 3, beta cell repl -3, T cell HTS 173, NTR1 ag -1, Arrestin-AP2 inh 55*, Arr AP2 CP1 8 and GST-FITC bead 3.
`Cn1c(N)c(C(=O)COC(=O)c2ccc(C(F)(F)F)cc2)c(=O)n(C)c1=O` gave Xi reactivation 0, V-ATPase pHluor -3, beta cell repl -4, T cell HTS 423, NTR1 ag 6, Arrestin-AP2 inh -11, Arr AP2 CP1 -10 and GST-FITC bead -4.
